Measurements reported in ChEMBL document CHEMBL1132273, “Subtype-selective N-methyl-D-aspartate receptor antagonists: synthesis and biological evaluation of 1-(arylalkynyl)-4-benzylpiperidines” (J Med Chem, 1999).

Key:
[1] = target: T1, Adrenergic receptor alpha-1 (Rattus norvegicus, UniProt P15823+P23944+P43140); assay: The compound was tested for binding affinity against Alpha-1 adrenergic receptor from rat using [3H]prazosin as radioligand; assay type: protein assay
T1 sequence (P15823 whole entry): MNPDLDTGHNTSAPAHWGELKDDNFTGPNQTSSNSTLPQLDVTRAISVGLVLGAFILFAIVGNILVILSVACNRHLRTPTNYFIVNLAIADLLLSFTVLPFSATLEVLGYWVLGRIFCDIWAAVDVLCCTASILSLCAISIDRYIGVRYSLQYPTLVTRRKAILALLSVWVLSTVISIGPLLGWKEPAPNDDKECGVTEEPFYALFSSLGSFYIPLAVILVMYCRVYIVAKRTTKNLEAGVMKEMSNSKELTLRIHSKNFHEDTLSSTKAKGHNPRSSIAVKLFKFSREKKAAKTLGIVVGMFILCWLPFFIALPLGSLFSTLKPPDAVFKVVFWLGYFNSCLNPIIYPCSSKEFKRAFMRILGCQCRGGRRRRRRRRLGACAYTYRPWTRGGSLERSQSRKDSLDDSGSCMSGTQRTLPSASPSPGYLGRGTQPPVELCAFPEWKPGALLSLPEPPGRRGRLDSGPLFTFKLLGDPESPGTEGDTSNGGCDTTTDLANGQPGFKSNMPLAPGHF
T1 sequence (P23944 whole entry): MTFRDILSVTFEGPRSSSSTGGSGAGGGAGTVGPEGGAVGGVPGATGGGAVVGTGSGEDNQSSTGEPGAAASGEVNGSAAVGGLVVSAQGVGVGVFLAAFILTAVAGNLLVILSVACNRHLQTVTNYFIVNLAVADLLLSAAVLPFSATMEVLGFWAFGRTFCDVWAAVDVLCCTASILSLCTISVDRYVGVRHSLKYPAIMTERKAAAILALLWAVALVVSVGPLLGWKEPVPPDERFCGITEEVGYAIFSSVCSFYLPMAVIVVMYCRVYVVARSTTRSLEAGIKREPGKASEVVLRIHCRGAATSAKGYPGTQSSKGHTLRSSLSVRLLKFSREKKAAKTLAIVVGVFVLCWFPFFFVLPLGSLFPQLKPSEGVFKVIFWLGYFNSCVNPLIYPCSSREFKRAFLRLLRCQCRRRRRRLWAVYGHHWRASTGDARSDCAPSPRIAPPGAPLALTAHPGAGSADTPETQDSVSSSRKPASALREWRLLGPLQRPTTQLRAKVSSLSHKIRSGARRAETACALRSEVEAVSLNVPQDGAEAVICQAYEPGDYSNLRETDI
T1 sequence (P43140 whole entry): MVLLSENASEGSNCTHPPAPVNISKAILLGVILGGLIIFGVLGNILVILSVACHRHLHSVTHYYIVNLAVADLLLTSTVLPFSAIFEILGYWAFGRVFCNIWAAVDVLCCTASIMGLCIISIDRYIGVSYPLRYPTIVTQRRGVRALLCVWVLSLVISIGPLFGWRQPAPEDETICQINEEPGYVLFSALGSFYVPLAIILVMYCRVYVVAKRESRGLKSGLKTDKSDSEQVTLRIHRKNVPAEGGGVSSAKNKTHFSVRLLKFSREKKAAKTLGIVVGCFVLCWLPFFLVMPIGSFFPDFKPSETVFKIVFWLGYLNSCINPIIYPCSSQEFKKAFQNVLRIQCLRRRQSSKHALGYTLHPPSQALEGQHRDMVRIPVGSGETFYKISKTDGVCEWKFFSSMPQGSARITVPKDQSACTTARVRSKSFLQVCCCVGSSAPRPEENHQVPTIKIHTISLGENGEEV
In short: (§1)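 Rat cortical membranes (Sprague–Dawley, triple-washed; 200 μg protein) incubated with 0.8 nM [3H]prazosin in 140 mM NaCl/5 mM MgCl2/50 mM Tris-HCl pH 7.4, 60 min at room temperature. Nine concentrations in duplicate, 1% DMSO final. Nonspecific binding defined by 10 μM phentolamine.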

D(2) dopamine receptor = D(2) dopamine receptor (Rattus norvegicus, UniProt P61169); assay: Binding affinity against Dopamine receptor D2 from rat using [3H]raclopride as radioligand
Sequence of D(2) dopamine receptor (P61169 whole entry): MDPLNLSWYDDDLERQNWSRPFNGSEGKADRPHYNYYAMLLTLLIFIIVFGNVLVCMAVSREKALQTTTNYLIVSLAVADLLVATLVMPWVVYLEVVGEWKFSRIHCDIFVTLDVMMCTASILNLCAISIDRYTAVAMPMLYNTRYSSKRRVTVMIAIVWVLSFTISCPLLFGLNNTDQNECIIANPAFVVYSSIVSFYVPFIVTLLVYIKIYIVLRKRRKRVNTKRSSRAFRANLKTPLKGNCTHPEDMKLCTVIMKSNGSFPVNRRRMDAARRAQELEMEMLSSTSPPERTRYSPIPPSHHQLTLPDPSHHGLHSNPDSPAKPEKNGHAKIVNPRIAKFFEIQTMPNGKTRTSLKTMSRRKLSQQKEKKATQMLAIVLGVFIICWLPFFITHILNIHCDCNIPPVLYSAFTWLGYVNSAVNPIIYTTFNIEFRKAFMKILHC
In short: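 Washed Sprague–Dawley rat striatal membranes (200 μg protein) incubated with 3 nM [3H]raclopride in 120 mM NaCl/5 mM KCl/50 mM Tris-HCl pH 7.4, 60 min at room temperature. Nine concentrations in duplicate, 1% DMSO final. Nonspecific binding with 300 μM sulpiride.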

[2] = target: T2, Glutamate NMDA receptor; Grin1/Grin2a (Rattus norvegicus, UniProt P35439+Q00959); assay: Antagonistic activity against rat N-methyl-D-aspartate glutamate receptor 1/2A, expressed in Xenopus oocytes; assay type: functional, cell-based, Oocyte
T2 sequence (Q00959 whole entry, other chains not shown, the tested form may be a part): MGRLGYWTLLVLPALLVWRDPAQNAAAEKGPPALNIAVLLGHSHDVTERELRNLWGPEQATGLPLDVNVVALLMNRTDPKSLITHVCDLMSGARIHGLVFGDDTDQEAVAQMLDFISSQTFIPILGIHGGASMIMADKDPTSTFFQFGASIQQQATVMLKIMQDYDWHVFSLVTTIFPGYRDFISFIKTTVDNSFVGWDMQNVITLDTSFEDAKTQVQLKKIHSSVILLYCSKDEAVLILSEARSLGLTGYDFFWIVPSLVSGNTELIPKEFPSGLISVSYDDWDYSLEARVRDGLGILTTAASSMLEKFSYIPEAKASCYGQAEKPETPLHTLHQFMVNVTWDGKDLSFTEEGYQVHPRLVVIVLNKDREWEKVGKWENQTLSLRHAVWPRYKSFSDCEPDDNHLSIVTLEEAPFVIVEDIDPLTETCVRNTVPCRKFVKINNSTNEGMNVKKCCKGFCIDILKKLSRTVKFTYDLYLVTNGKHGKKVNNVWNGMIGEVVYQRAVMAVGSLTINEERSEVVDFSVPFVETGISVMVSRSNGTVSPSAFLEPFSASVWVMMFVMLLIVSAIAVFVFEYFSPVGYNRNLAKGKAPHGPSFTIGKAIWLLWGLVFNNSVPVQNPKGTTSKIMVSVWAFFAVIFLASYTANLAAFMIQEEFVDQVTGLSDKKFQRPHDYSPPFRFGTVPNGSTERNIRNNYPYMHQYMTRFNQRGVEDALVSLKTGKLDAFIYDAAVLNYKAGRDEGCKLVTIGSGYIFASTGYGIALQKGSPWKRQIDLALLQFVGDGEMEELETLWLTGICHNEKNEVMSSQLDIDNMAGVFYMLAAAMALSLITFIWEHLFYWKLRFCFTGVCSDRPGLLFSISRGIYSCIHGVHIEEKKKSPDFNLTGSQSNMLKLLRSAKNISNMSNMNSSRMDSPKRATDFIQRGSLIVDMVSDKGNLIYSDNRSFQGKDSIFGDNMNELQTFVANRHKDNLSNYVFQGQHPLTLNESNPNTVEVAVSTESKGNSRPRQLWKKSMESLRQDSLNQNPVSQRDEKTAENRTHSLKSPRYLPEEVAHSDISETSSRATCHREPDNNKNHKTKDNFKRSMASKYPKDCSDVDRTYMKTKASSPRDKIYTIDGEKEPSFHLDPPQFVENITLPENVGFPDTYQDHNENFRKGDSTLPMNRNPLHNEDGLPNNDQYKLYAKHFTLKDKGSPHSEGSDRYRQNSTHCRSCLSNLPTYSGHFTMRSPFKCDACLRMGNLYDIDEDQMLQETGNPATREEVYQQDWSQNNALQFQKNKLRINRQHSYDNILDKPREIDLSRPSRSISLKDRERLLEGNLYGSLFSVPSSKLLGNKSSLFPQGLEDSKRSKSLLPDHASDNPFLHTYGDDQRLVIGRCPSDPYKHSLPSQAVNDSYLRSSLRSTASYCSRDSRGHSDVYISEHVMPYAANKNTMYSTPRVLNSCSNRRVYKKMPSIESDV
In short: (§2)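 Two-electrode voltage clamp at -70 mV in nominally Ca2+-free Ringer (NaCl 115, KCl 2, BaCl2 1.8, HEPES 5 mM, pH 7.4). Drugs are given by bath perfusion at 7–10 mL/min, with final DMSO 0.1–1%. Inhibition of NMDA responses is measured, and IC50 is fitted from partial 3–5 point concentration–inhibition curves with a free residual minimum. Mean ± SEM, n as reported.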

[3] = target: T3, Glutamate NMDA receptor; Grin1/Grin2b (Rattus norvegicus, UniProt P35439+Q00960); assay: Antagonistic activity against rat N-methyl-D-aspartate glutamate receptor 1/2B expressed in Xenopus oocytes; assay type: functional, cell-based, Oocyte
T3 sequence (Q00960 whole entry, other chains not shown, the tested form may be a part): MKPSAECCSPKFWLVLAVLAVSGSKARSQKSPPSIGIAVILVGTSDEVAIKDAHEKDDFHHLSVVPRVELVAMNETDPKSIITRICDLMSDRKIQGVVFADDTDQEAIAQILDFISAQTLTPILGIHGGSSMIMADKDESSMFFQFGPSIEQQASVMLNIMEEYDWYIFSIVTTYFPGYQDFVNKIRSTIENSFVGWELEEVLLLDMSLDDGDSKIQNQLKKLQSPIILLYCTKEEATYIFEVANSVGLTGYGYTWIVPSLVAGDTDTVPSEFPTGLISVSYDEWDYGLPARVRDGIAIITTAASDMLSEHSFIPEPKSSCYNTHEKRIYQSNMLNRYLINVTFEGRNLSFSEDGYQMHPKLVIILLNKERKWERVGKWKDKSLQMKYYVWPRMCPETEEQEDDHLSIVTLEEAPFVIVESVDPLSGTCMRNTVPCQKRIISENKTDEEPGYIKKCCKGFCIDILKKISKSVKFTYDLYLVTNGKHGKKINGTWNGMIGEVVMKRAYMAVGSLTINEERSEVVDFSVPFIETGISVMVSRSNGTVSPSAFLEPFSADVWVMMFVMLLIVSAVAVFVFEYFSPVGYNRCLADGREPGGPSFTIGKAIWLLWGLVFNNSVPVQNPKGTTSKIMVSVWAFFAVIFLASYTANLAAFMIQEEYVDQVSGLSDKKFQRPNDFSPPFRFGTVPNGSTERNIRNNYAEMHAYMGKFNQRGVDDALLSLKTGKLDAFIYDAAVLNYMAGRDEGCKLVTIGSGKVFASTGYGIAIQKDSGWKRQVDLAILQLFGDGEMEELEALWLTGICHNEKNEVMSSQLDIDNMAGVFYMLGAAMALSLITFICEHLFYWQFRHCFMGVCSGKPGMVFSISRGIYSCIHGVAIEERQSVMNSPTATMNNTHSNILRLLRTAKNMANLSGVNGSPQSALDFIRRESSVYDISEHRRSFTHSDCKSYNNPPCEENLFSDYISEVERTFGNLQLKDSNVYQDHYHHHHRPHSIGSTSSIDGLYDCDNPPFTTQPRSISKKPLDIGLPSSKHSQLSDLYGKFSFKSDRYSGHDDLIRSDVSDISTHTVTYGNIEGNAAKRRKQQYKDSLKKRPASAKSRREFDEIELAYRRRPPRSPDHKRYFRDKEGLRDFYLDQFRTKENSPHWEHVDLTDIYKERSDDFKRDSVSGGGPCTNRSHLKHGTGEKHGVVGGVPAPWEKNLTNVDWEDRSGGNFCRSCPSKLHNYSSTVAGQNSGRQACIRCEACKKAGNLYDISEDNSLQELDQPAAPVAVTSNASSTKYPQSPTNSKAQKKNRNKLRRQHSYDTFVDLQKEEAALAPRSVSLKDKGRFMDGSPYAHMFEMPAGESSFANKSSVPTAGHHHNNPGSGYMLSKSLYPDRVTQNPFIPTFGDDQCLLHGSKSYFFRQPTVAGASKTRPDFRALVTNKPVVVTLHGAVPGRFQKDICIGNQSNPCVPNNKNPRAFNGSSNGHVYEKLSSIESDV
In short: (§3)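 Cloned NR1A/2B receptors in oocytes, recorded by two-electrode voltage clamp at -70 mV in nominally Ca2+-free Ringer (pH 7.4). Drugs are bath perfused, with final DMSO 0.1–1%. IC50 for inhibition of NMDA responses is fitted from partial 3–5 point curves, with the residual fractional response ('min') fixed at 0.15. Mean ± SEM.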

[4] = target: T4, Glutamate NMDA receptor; Grin1/Grin2c (Rattus norvegicus, UniProt P35439+Q00961); assay: Antagonistic activity against rat N-methyl-D-aspartate glutamate receptor 1/2C expressed in Xenopus oocytes; assay type: functional, cell-based, Oocyte; in short: as §2
T4 sequence (Q00961 whole entry, other chains not shown): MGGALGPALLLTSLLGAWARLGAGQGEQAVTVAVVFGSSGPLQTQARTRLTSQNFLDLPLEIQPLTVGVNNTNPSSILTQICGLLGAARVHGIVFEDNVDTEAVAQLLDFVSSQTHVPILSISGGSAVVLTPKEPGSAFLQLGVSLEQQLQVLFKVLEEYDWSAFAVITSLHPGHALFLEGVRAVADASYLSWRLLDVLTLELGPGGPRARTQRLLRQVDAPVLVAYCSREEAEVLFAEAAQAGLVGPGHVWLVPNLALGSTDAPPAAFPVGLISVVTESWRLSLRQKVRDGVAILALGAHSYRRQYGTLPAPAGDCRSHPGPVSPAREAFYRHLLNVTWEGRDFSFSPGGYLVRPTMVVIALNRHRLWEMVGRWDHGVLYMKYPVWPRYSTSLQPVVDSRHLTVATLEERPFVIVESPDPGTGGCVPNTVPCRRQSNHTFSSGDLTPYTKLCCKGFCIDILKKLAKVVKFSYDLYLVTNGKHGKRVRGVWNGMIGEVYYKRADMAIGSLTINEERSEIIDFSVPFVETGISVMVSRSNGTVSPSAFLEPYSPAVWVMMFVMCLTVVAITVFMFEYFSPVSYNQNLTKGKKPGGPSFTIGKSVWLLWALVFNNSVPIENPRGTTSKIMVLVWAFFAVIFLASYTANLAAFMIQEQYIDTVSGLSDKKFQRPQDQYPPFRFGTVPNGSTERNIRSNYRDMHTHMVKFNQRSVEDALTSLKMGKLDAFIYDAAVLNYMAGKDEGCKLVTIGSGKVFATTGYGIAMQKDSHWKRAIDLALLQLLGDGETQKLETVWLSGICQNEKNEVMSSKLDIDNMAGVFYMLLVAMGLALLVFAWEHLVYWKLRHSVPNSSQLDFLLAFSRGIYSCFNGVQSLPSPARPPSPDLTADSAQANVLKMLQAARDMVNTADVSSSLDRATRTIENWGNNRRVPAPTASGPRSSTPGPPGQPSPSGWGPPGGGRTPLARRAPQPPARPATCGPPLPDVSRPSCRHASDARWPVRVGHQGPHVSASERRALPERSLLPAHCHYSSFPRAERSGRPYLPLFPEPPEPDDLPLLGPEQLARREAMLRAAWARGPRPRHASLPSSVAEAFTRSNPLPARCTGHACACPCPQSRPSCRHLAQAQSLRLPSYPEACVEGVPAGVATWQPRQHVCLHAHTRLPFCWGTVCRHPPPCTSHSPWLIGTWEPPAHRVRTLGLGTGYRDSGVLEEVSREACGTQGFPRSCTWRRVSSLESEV

[5] = target: T3, Glutamate NMDA receptor; Grin1/Grin2b; assay: Antagonistic activity against rat NR1A/2B receptor expressed in Xenopus oocytes; assay type: functional, cell-based, Oocyte; in short: as §3
[6] = target: T4, Glutamate NMDA receptor; Grin1/Grin2c; assay: The compound was tested for antagonistic activity against rat NR1A/2C receptor expressed in Xenopus oocytes; assay type: functional, cell-based, Oocyte
In short: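 Drugs are given by bath perfusion at 7–10 mL/min, with final DMSO 0.1–1%. Inhibition of NMDA responses is measured, and IC50 is fitted from partial 3–5 point concentration–inhibition curves with a free residual minimum. Mean ± SEM, n as reported.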

[7] = target: T2, Glutamate NMDA receptor; Grin1/Grin2a; assay: Antagonistic activity against rat NR1A/2A receptor, expressed in Xenopus oocytes; assay type: functional, cell-based, Oocyte; in short: as §2
[8] = target: T1, Adrenergic receptor alpha-1; assay: Binding affinity against alpha-1 adrenergic receptor from rat using [3H]-prazosin as radioligand; assay type: protein assay; in short: as §1
[9] = Antagonistic activity against rat NR1A/2A receptor, expressed in Xenopus oocytes.; assay type: functional, cell-based; conditions: Oocyte; in short: as §2

IC50 [1]	IC50 (D(2) dopamine receptor)	IC50 [2]	IC50 [3]	IC50 [4]	IC50 [5]	IC50 [6]	IC50 [7]	IC50 [8]	IC50 [9]	Compound
1 µM	0.3 µM	84 µM	0.46 µM	> 100 µM	–	–	–	–	–	CNc1ccc(C#CCCN2CCC(Cc3ccccc3)CC2)cc1
–	–	–	–	–	2.7 µM	> 100 µM	> 100 µM	–	–	Fc1ccc(C#CCCN2CCC(Cc3ccccc3)CC2)cc1
–	–	–	–	–	–	> 100 µM	> 100 µM	–	–	O=[N+]([O-])c1ccc(C#CCCN2CCC(Cc3ccccc3)CC2)cc1
–	1.1 µM	–	–	–	0.19 µM	> 100 µM	> 100 µM	1 µM	–	Nc1ccc(C#CCCN2CCC(Cc3ccccc3)CC2)cc1N
–	–	56 µM	13 µM	> 100 µM	–	–	–	–	–	CC(=O)Nc1ccc(C#CCN2CCC(Cc3ccccc3)CC2)cc1
–	15 µM	–	–	–	0.83 µM	–	> 100 µM	63 µM	–	Nc1ccc(C#CCCN2CCC(O)(Cc3ccccc3)CC2)cc1
–	–	–	–	–	3.8 µM	> 100 µM	> 100 µM	–	–	Clc1cccc(C#CCCN2CCC(Cc3ccccc3)CC2)c1
–	7.9 µM	–	–	–	0.65 µM	> 100 µM	29 µM	31 µM	–	Nc1ccc(C#CCCN2CCC(O)(Cc3ccc(F)cc3)CC2)cc1
–	–	–	–	–	–	> 100 µM	> 100 µM	–	–	Nc1ccc(C#CCN2CCC(Cc3ccccc3)CC2)cc1
2.2 µM	12 µM	> 100 µM	0.15 µM	> 100 µM	–	–	–	–	–	CS(=O)(=O)Nc1ccc(C#CCN2CCC(Cc3ccccc3)CC2)cc1
0.8 µM	0.3 µM	–	0.52 µM	> 100 µM	–	–	–	–	–	NCc1cccc(C#CCCN2CCC(Cc3ccccc3)CC2)c1
–	–	–	–	–	4.2 µM	> 100 µM	42 µM	–	–	Cc1ccc(C#CCCN2CCC(Cc3ccccc3)CC2)cc1
–	–	–	–	–	1.1 µM	> 100 µM	70 µM	–	–	Nc1ccccc1C#CCCN1CCC(Cc2ccccc2)CC1
–	–	–	–	–	2.6 µM	> 100 µM	> 100 µM	–	–	COc1ccc(C#CCCN2CCC(Cc3ccccc3)CC2)cc1
–	–	–	–	–	1.1 µM	> 100 µM	> 100 µM	–	–	Nc1cccc(C#CCCN2CCC(Cc3ccccc3)CC2)c1
1.1 µM	2.3 µM	> 100 µM	0.28 µM	> 100 µM	–	–	–	–	–	CS(=O)(=O)Nc1ccc(C#CCCCN2CCC(Cc3ccccc3)CC2)cc1
–	–	–	–	–	0.38 µM	> 100 µM	12 µM	–	–	Nc1ccc(C#CCCCN2CCC(Cc3ccccc3)CC2)cc1

IC50 [1]	IC50 (D(2) dopamine receptor)	IC50 [2]	IC50 [3]	IC50 [4]	IC50 [5]	IC50 [6]	IC50 [7]	IC50 [8]	IC50 [9]	Compound
–	–	–	–	–	4.7 µM	–	–	–	> 100 µM	C(#Cc1ccccc1)CCN1CCC(Cc2ccccc2)CC1
–	1.7 µM	–	–	–	0.1 µM	> 100 µM	> 100 µM	1.5 µM	–	Oc1ccc(C#CCN2CCC(Cc3ccccc3)CC2)cc1
–	–	–	–	–	1.2 µM	> 100 µM	85 µM	–	–	Clc1ccccc1C#CCCN1CCC(Cc2ccccc2)CC1
–	–	–	–	–	1.2 µM	–	–	–	–	Nc1ccc(C#CCCN2CCC(Cc3ccc(Cl)cc3)CC2)cc1
–	0.4 µM	–	–	–	0.26 µM	> 100 µM	70 µM	0.7 µM	–	Nc1ccc(C#CCCN2CCC(Cc3ccc(F)cc3)CC2)cc1
–	–	> 100 µM	1.4 µM	> 100 µM	–	–	–	–	–	CC(=O)Nc1ccc(C#CCCCN2CCC(Cc3ccccc3)CC2)cc1
–	–	–	–	–	4 µM	> 100 µM	47 µM	–	–	Clc1ccc(C#CCCN2CCC(Cc3ccccc3)CC2)cc1
1.4 µM	0.1 µM	22 µM	0.31 µM	> 100 µM	–	–	–	–	–	NS(=O)(=O)c1ccc(C#CCCN2CCC(Cc3ccccc3)CC2)cc1
–	0.8 µM	–	–	–	0.43 µM	–	–	1 µM	–	Nc1ccc(C#CCCN2CCC(Cc3ccccc3)CC2)cc1
–	0.29 µM	–	–	–	0.17 µM	–	> 100 µM	0.58 µM	–	Oc1ccc(C#CCCN2CCC(Cc3ccccc3)CC2)cc1
1.1 µM	0.1 µM	> 100 µM	0.26 µM	> 100 µM	–	–	–	–	–	CC(=O)Nc1ccc(C#CCCN2CCC(Cc3ccccc3)CC2)cc1
–	0.8 µM	–	–	–	0.31 µM	27 µM	75 µM	1.2 µM	–	Cc1ccc(CC2CCN(CCC#Cc3ccc(N)cc3)CC2)cc1
–	–	> 100 µM	15 µM	> 100 µM	–	–	–	–	–	CN(C)c1ccc(C#CCCN2CCC(Cc3ccccc3)CC2)cc1
1.2 µM	0.2 µM	> 100 µM	0.24 µM	> 100 µM	–	–	–	–	–	CS(=O)(=O)Nc1ccc(C#CCCN2CCC(Cc3ccccc3)CC2)cc1
–	10 µM	–	–	–	0.37 µM	> 100 µM	68 µM	85 µM	–	Cc1ccc(CC2(O)CCN(CCC#Cc3ccc(N)cc3)CC2)cc1
–	–	> 100 µM	2 µM	> 100 µM	–	–	–	–	–	NC(=O)c1ccc(C#CCCN2CCC(Cc3ccccc3)CC2)cc1
